Measured values from ChEMBL document CHEMBL4715773, “New Inhibitors of Indoleamine 2,3-Dioxygenase 1: Molecular Modeling Studies, Synthesis, and Biological Evaluation” (J Med Chem, 2016).
Each block holds one compound with its values, some of them ahead of it. Calls of active or inactive are those of the source. The calls are words filed in the database; no cut-off is given here.

Tests used:
[1] = target: T1, Indoleamine 2,3-dioxygenase 1 (Homo sapiens, UniProt P14902); test: Inhibition of human IDO1 incubated for 60 mins in presence of L-tryptophan by HPLC analysis
Outline: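 Recombinant human IDO1 (10 μg/mL) was assayed in 50 mM potassium phosphate pH 6.5 with 10 mM ascorbate, 10 μM methylene blue and 100 μg/mL catalase. Reaction was started with 200 μM L-Trp and run at 37 °C for 60 min. It was stopped with TCA, then held at 50 °C for 15 min to hydrolyse N-formylkynurenine. Kynurenine was measured by reversed-phase HPLC at 360 nm; triplicate determinations averaged.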
Target sequence in this assay (P14902 whole entry): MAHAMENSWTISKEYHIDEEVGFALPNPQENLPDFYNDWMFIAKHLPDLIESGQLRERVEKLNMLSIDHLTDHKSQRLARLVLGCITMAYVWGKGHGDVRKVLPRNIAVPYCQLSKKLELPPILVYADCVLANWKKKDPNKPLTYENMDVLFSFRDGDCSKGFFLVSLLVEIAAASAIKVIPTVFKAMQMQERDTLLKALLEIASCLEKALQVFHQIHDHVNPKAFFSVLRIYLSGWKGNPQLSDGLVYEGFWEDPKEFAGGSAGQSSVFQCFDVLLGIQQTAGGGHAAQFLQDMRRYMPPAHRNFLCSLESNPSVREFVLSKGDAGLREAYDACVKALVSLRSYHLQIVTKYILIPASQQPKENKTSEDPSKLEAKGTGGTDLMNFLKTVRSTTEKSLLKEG

HT-29 [2] = test: Induction of cell death in human HT-29 cells assessed as reduction in Bcl-xL expression at 10 uM incubated for 24 hrs by Western blot analysis
HT-29 [3] = test: Induction of cell death in human HT-29 cells assessed as reduction in Mcl1 expression at 10 uM incubated for 24 hrs by Western blot analysis
[4] = target: T1, Indoleamine 2,3-dioxygenase 1; test: Inhibition of human IDO1 at 100 uM incubated for 60 mins in presence of L-tryptophan by HPLC analysis relative to control
Target sequence in this assay (P14902 whole entry, looked up): as the sequence (P14902 whole entry) above

HT-29 [5] = test: Induction of cell death in human HT-29 cells assessed as reduction in beta-catenin expression at 10 uM incubated for 24 hrs by Western blot analysis
HCT-116 [6] = test: Growth inhibition of human HCT116 cells incubated for 24 hrs by MTT assay; type: functional, cell-based
Outline: (§1)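 Cells grown in DMEM (4.5 g/L glucose) with 10% FBS, penicillin/streptomycin and 2 mM glutamine, seeded and allowed 24 h to attach, then exposed 24 h to compound. The range was 5–80 μM or 2.5–80 μM. MTT (500 μM in PBS) was added for 3 h at 37 °C in the dark. Formazan was dissolved in propan-2-ol/0.04 N HCl and read at 550 nm. Viability is given as % of 0.1% DMSO control; three independent experiments in triplicate.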

HCT-116 [7] = test: Reversible induction of cell cycle arrest in human HCT-116 cells assessed as increase of accumulation at G2/M phase at 10 uM incubated for 24 hrs and harvested after further 24 hrs recovery in drug-free medium by […] staining based flow cytometry; type: functional
Outline: (§2)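 Cells were exposed 24 h to 20, 10 or 2.5 μM or to 0.1% DMSO, then washed into drug-free medium for a further 24 h before harvest. DNA content was measured by propidium iodide flow cytometry on at least 10000 cells per sample. G2/M and other phase fractions are given as fold change versus DMSO, as mean ± SD of three independent experiments.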

HT-29 [8] = test: Growth inhibition of human HT-29 cells incubated for 24 hrs by MTT assay; type: functional, cell-based; outline: as §1
HT-29 [9] = test: Reversible induction of cell cycle arrest in human HT-29 cells assessed as increase of accumulation at G2/M phase at 20 uM incubated for 24 hrs and harvested after further 24 hrs recovery in drug-free medium by […] staining based flow cytometry; type: functional; outline: as §2
HT-29 [10] = test: Growth inhibition of human HT-29 cells assessed as cell viability at 10 uM incubated for 24 hrs by MTT assay; type: functional; details: read-out: Activity; outline: as §1
HCT-116 [11] = test: Induction of cell death in human HCT-116 cells assessed as reduction in beta-catenin expression at 10 uM incubated for 24 hrs by Western blot analysis; type: functional, cell-based; details: dose 20.0 µM, in the assay text read “at 20 uM” for “at 10 uM”
Outline: (§3)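 Cells were treated 24 h with compound or DMSO, then lysed in RIPA-type buffer (50 mM Tris pH 7.4, 150 mM NaCl, 0.1% SDS, 1% deoxycholate, 1% Triton X-100, 5 mM EDTA, protease inhibitors). Protein was quantified by Bradford, run on 12% SDS-PAGE and transferred to PVDF. Blots were probed overnight at 4 °C for Mcl1, Bcl-xL (1:1000), β-catenin (1:500) and β-actin loading control (1:5000), with HRP secondary and ECL detection.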

HCT-116 [12] = test: Induction of cell cycle arrest in human HCT116 cells assessed as increase of accumulation at G2/M phase at 20 uM incubated for 24 hrs by […] staining based flow cytometry; type: functional
Outline: (§4)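 Cells in DMEM/10% FBS were treated 24 h at 20, 10 or 2.5 μM alongside a 0.1% DMSO vehicle, then stained with propidium iodide for DNA content by flow cytometry, acquiring at least 10000 cells per sample. G0/G1, S and G2/M fractions are expressed as fold change versus DMSO. Values are mean ± SD of three independent experiments.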

HCT-116 [13] = test: Induction of cell death in human HCT-116 cells assessed as reduction in Bcl-xL expression at 10 uM incubated for 24 hrs by Western blot analysis; type: functional, cell-based; details: dose 20.0 µM, in the assay text read “at 20 uM” for “at 10 uM”; outline: as §3
HCT-116 [14] = test: Induction of cell death in human HCT-116 cells assessed as reduction in Mcl1 expression at 10 uM incubated for 24 hrs by Western blot analysis; type: functional, cell-based; details: dose 20.0 µM, in the assay text read “at 20 uM” for “at 10 uM”; outline: as §3
HT-29 [15] = test: Induction of cell cycle arrest in human HT-29 cells assessed as increase of accumulation at G2/M phase at 20 uM incubated for 24 hrs by […] staining based flow cytometry; type: functional; details: dose 10.0 µM, in the assay text read “at 10 uM” for “at 20 uM”; outline: as §4
HCT-116 [16] = test: Growth inhibition of human HCT116 cells assessed as cell viability at 20 uM incubated for 24 hrs by MTT assay; type: functional; details: read-out: Activity; outline: as §1
HT-29 [17] = test: Induction of cell death in human HT-29 cells assessed as reduction in Mcl1 expression at 10 uM incubated for 24 hrs by Western blot analysis; type: functional, cell-based; details: dose 2.5 µM, in the assay text read “at 2.5 uM” for “at 10 uM”; outline: as §3
HT-29 [18] = test: Growth inhibition of human HT-29 cells assessed as cell viability at 2.5 uM incubated for 24 hrs by MTT assay; type: functional; details: read-out: Activity; outline: as §1
HT-29 [19] = test: Induction of cell death in human HT-29 cells assessed as reduction in Bcl-xL expression at 10 uM incubated for 24 hrs by Western blot analysis; type: functional, cell-based; details: dose 2.5 µM, in the assay text read “at 2.5 uM” for “at 10 uM”; outline: as §3
HCT-116 [20] = test: Induction of cell cycle arrest in human HCT116 cells assessed as increase of accumulation at G2/M phase at 10 uM incubated for 24 hrs by […] staining based flow cytometry; type: functional; outline: as §4
HT-29 [21] = test: Induction of cell death in human HT-29 cells assessed as reduction in Mcl1 expression at 2.5 uM incubated for 24 hrs by Western blot analysis; type: functional, cell-based; outline: as §3
HCT-116 [22] = test: Growth inhibition of human HCT116 cells assessed as cell viability at 10 uM incubated for 24 hrs by MTT assay; type: functional; details: read-out: Activity; outline: as §1
HT-29 [23] = test: Induction of cell death in human HT-29 cells assessed as reduction in beta-catenin expression at 2.5 uM incubated for 24 hrs by Western blot analysis; type: functional, cell-based; outline: as §3
HT-29 [24] = test: Induction of cell death in human HT-29 cells assessed as reduction in beta-catenin expression at 10 uM incubated for 24 hrs by Western blot analysis; type: functional, cell-based; details: dose 2.5 µM, in the assay text read “at 2.5 uM” for “at 10 uM”; outline: as §3
HCT-116 [25] = test: Reversible induction of cell cycle arrest in human HCT-116 cells assessed as increase of accumulation at G2/M phase at 2.5 uM incubated for 24 hrs and harvested after further 24 hrs recovery in drug-free medium by […] staining based flow cytometry; type: functional; outline: as §2
HT-29 [26] = test: Reversible induction of cell cycle arrest in human HT-29 cells assessed as increase of accumulation at G2/M phase at 10 uM incubated for 24 hrs and harvested after further 24 hrs recovery in drug-free medium by […] staining based flow cytometry; type: functional; outline: as §2
HT-29 [27] = test: Induction of cell death in human HT-29 cells assessed as reduction in Bcl-xL expression at 2.5 uM incubated for 24 hrs by Western blot analysis; type: functional, cell-based; outline: as §3
HT-29 [28] = test: Induction of cell cycle arrest in human HT-29 cells assessed as increase of accumulation at G2/M phase at 2.5 uM incubated for 24 hrs by […] staining based flow cytometry; type: functional; outline: as §4

IC50 [1]: 32 µM
SMILES: COc1ccccc1Sc1c[nH]c2ccc(F)cc12

inhibition [4]: 80% | IC50 [1]: 17.5 µM
SMILES: COc1ccccc1Sc1c[nH]c2ccc(Cl)cc12
Activity (HT-29 [2]): Active | Activity (HT-29 [3]): Active | Activity (HT-29 [5]): Active | growth inhibition (GI) (HCT-116 [6]): Dose-dependent effect | Activity (HCT-116 [7]): Active | growth inhibition (GI) (HT-29 [8]): Dose-dependent effect | Activity (HT-29 [9]): Active | viability at 10 µM (HT-29 [10]): 40% | Activity (HCT-116 [11]): Active | Activity (HCT-116 [12]): Active | Activity (HCT-116 [13]): Active | Activity (HCT-116 [14]): Active | Activity (HT-29 [15]): Active | viability at 20 µM (HCT-116 [16]): 40%

IC50 [1]: > 200 µM
SMILES: CCOc1ccc2[nH]cc(Sc3ccccc3OC)c2c1

IC50 [1]: 100 µM
SMILES: Cc1cccc(Sc2c[nH]c3ccc(Cl)cc23)c1

IC50 [1]: 90 µM
SMILES: COc1cc(OC)cc(Sc2c[nH]c3c(Cl)c(Cl)ccc23)c1

IC50 [1]: > 200 µM
SMILES: COc1ccccc1C(=O)c1c[nH]c2ccc(Cl)cc12

IC50 [1]: 45 µM
SMILES: COc1ccccc1Sc1c[nH]c2ccc(I)cc12

IC50 [1]: > 50 µM
SMILES: COc1ccc(Sc2c[nH]c3ccc(Cl)cc23)c(OC)c1

IC50 [1]: 7 µM
SMILES: COc1cc(OC)cc(Sc2c[nH]c3ccc(Cl)cc23)c1
Activity (HT-29 [17]): Active | viability at 2.5 µM (HT-29 [18]): 40% | growth inhibition (GI) (HCT-116 [6]): Dose-dependent effect | Activity (HT-29 [19]): Active | Activity (HCT-116 [20]): Active | Activity (HT-29 [21]): Active | viability at 10 µM (HCT-116 [22]): 40% | Activity (HT-29 [23]): Active | Activity (HT-29 [24]): Active | growth inhibition (GI) (HT-29 [8]): Dose-dependent effect | Activity (HCT-116 [25]): Active | Activity (HT-29 [26]): Active | Activity (HT-29 [27]): Active | Activity (HT-29 [28]): Active

IC50 [1]: > 200 µM
SMILES: COc1cc(OC)cc(Sc2c[nH]c3ncccc23)c1

IC50 [1]: > 200 µM
SMILES: Clc1ccc2[nH]cc(Sc3ccccc3)c2c1

IC50 [1]: 52 µM
SMILES: COc1cc(OC)cc(Sc2c[nH]c3cccc(Cl)c23)c1

IC50 [1]: > 200 µM
SMILES: COc1ccccc1S(=O)(=O)c1c[nH]c2ccc(Cl)cc12

IC50 [1]: 16 µM
SMILES: COc1ccc(Sc2c[nH]c3ccc(Cl)cc23)cc1

IC50 [1]: 15 µM
SMILES: COc1cc(OC)cc(Sc2c[nH]c3cc(Cl)ccc23)c1

IC50 [1]: 21 µM
SMILES: Cc1ccccc1Sc1c[nH]c2ccc(Cl)cc12

IC50 [1]: 45 µM
SMILES: COc1cc(OC)cc(Sc2c(C)[nH]c3ccc(Cl)cc23)c1

IC50 [1]: 63 µM
SMILES: COc1ccccc1Cc1c[nH]c2ccc(Cl)cc12

IC50 [1]: 24 µM
SMILES: COc1ccccc1Sc1c[nH]c2ccc(Br)cc12

IC50 [1]: 25 µM
SMILES: COc1cc(OC)cc(Sc2c[nH]c3ccccc23)c1

IC50 [1]: 21 µM
SMILES: COc1cccc(Sc2c[nH]c3ccc(Cl)cc23)c1

IC50 [1]: > 200 µM
SMILES: COc1cc(OC)cc(Sc2c[nH]c3c(Cl)cccc23)c1

IC50 [1]: > 200 µM
SMILES: COC(=O)c1[nH]c2ccc(Cl)cc2c1Sc1ccccc1OC

IC50 [1]: > 200 µM
SMILES: Cc1ccc(Sc2c[nH]c3ccc(Cl)cc23)cc1

IC50 [1]: 40 µM
SMILES: COc1cc(Sc2c[nH]c3ccc(Cl)cc23)cc(OC)c1OC

IC50 [1]: 20 µM
SMILES: Cc1cc(C)cc(Sc2c[nH]c3ccc(Cl)cc23)c1
